Measured values: ChEMBL document CHEMBL1132476, “Design and synthesis of novel alpha(1)(a) adrenoceptor-selective antagonists. 1. Structure-activity relationship in dihydropyrimidinones” (J Med Chem, 1999)

What was measured:
[1] = species: Canis familiaris; assay: Potency to inhibit phenylephrine stimulated diastolic blood pressure in dog.; assay type: functional, Canis lupus familiaris, Artery
In short: (§1)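 Male mongrel dogs (9–14 kg), pentobarbital-anesthetized (35 mg/kg iv plus 4–5 mg/kg/h infusion), ventilated, with femoral catheters. Control iv bolus phenylephrine dose–response curves for intraurethral and diastolic pressure, repeated after successive iv antagonist doses (30, 100, 300). Kb by Arunlakshana–Schild analysis.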

[2] = species: Canis familiaris; assay: Antagonism against phenylephrine induced contractions in isolated prostate tissue of dog; assay type: functional, Canis lupus familiaris, Prostate gland
In short: (§2)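 Isolated prostate strips (rat or dog) contracted with phenylephrine as agonist. Antagonist potency is expressed as Kb, derived from the shift in the agonist response by a previously published method.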

[3] = species: Homo sapiens; assay: Antagonism against phenylephrine induced contractions in isolated prostate tissue of human; assay type: functional; conditions: Prostate gland
[4] = species: Canis familiaris; assay: Potency to inhibit phenylephrine stimulated intraurethral pressure in dog.; assay type: functional, Canis lupus familiaris, Urethra; in short: as §1
[5] = molecular target: Adrenergic receptor alpha-1 (Rattus norvegicus) (UniProt P15823+P23944+P43140); assay: Antagonistic activity against Alpha-1 adrenergic receptor in rat prostate tissue using A61603 as agonist; assay type: functional, tissue-based; conditions: Prostate gland
[6] = species: Rattus norvegicus; assay: Antagonism against phenylephrine induced contractions in isolated prostate tissue of rat; assay type: functional, Prostate gland; in short: as §2
[7] = molecular target: T1, Adrenergic receptor alpha-1 (Rattus norvegicus, UniProt P15823+P23944+P43140); assay: In vitro binding affinity against Alpha-1A adrenergic receptor in isolated prostate tissue of rat; assay type: tissue-based, Prostate gland
T1 sequence (P15823 whole entry): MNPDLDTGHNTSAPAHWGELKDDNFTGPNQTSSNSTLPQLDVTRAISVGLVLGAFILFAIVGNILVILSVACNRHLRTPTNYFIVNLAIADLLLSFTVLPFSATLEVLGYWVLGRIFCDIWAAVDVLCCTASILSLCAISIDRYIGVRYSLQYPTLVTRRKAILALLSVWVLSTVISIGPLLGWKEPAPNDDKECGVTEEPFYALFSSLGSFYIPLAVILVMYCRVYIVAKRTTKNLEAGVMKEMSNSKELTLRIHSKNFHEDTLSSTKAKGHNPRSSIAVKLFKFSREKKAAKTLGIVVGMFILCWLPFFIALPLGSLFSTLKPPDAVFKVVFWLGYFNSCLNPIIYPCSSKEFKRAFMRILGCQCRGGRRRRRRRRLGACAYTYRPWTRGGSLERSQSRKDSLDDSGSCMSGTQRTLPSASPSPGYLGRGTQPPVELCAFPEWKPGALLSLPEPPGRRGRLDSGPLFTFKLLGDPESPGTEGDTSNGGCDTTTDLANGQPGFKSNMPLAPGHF
T1 sequence (P23944 whole entry): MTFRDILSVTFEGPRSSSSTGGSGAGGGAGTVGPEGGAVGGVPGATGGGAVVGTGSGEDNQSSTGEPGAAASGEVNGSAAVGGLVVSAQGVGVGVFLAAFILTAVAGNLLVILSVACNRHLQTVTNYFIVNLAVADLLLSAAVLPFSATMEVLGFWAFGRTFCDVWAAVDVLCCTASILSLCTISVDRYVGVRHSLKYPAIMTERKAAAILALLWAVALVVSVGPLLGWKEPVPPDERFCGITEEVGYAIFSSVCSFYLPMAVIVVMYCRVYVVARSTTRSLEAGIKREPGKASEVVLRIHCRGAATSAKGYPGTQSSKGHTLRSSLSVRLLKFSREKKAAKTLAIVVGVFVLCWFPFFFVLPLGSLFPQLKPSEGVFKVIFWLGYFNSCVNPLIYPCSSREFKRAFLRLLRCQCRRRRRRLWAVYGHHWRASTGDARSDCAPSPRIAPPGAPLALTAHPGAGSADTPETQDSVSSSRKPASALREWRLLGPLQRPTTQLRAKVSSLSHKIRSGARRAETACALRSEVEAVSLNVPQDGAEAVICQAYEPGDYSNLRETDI
T1 sequence (P43140 whole entry): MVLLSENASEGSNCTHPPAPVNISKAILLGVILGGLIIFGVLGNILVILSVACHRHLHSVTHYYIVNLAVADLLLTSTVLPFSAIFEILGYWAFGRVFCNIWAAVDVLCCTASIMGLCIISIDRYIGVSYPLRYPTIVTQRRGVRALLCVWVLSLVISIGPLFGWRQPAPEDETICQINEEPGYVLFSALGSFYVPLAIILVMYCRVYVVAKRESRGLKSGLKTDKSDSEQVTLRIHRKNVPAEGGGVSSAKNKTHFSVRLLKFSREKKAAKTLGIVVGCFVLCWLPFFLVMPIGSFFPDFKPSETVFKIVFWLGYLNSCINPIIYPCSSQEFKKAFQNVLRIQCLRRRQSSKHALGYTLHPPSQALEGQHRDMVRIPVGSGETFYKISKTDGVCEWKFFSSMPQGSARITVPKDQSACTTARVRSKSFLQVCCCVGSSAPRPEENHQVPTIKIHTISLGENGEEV

[8] = species: Rattus norvegicus; assay: Dose required to produce 50% inhibition of phenylephrine induced contractile response in situ rat prostate.; assay type: functional, Prostate gland
In short: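 Male Sprague-Dawley rats (300–400 g), urethane-anesthetized, held at 37 °C rectal, pretreated with atropine and propranolol (1 mg/kg each). Anterior prostate on a force transducer at 2 g resting tension; phenylephrine challenge 10 μg/kg. For AD50, rising noncumulative antagonist doses were given every 20 min, with agonist 5 min after each. For duration, agonist was given 5 min after antagonist, then every 30 min for up to 4 h.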

[9] = species: Rattus norvegicus; assay: Antagonistic activity against norepinephrine induced contractions in rat vas deferens.; assay type: functional
[10] = species: Rattus norvegicus; assay: Antagonistic activity against norepinephrine induced contractions in rat aorta.; assay type: functional
[11] = species: Rattus norvegicus; assay: Dose required to produce 50% inhibition of phenylephrine induced diastolic blood pressure in rat.; assay type: functional, Artery
[12] = species: Rattus norvegicus; assay: (§3) Duration of action in rat; assay type: ADME, organism-based; conditions: in vivo
In short: (§4)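 Anesthetized (urethane) male Sprague-Dawley rats (300–400 g), kept at 37 °C rectal temperature. Anterior prostate attached to a force transducer at 2 g resting tension. Pretreatment: atropine and propranolol (1 mg/kg each). Contractions were evoked by agonist (phenylephrine 10 μg/kg or (R)-A-61603 30 ng/kg), given 5 min after antagonist and then every 30 min for up to 4 h.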

[13] = species: Canis familiaris; assay: Potency to inhibi phenylephrine stimulated diastolic blood pressure in dog.; assay type: functional, Canis lupus familiaris, Artery; in short: as §1
[14] = species: Rattus norvegicus; assay: as §3; assay type: functional; in short: as §4

SMILES	Kb [1] [µg/kg]	Kb [2] [nM]	Kb [3] [nM]	Kb [4] [µg/kg]	Kb [5] [nM]	Kb [6] [nM]	Ki [7] [nM]	AD50 [8] [mg/kg]	Kb [9] [nM]	Kb [10] [nM]	AD50 [11] [mg/kg]	Duration of action [12] [h]	Kb [13] [µg/kg]	Duration of action [14] [h]
CCC1=C(C(N)=O)C(c2ccc(F)c(F)c2)N(C(=O)NCCCN2CCC(C(=O)OC)(c3ccccc3)CC2)C(=O)N1 (stereo not drawn)	187	3.7	0.39	4.2	0.3	1	0.27	0.02	2.5	> 1000	>3	> 4		
COc1cc2nc(N3CCN(C(=O)C4CCCO4)CC3)nc(N)c2cc1OC (stereo not drawn) [TERAZOSIN]				16.4				0.052		19	0.065		15.7	>4
